Calls of active or inactive are those of the source.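 How the source made its calls, unless noted: active means viability at or under a set limit in both replicates, limit being median viability minus 3 SD (cut at about 48% in these data, passing the limit was not always enough); inconclusive means at or under the limit in just one replicate; inactive means at or above the limit in both replicates.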
Assays:
[1] = HUVEC growth inhibition – cell-based, human, primary screen (AID 575;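 active means viability at or below 30% in both replicate assays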;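 further: 100% = median of untreated cell wells with 0.1% DMSO on each plate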); settings: HUVEC proliferation, CellTiter-Glo luminescence, 72 h; at 10 µM; stronger effect = lower value
Outline: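 Assay system: Primary human umbilical vein endothelial cells | Quantity: 1250 cells per well | Medium: Supplemented EBM, 2% fetal bovine serum | Detection: CellTiter-Glo luminescence measuring cellular ATP | Read-out: % viability vs DMSO wells | Plate: Collagen-coated 384-well format | Times: 72 h exposure, 37 °C, 5% CO2, 30 min RT equilibration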

[2] = H69AR cell proliferation blockers – human, duplicate replicates, primary screen (AID 580); settings: H69AR lung tumor cells viability, ATP luminescence, 72 h; at 10 µM; stronger effect = lower value;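 further: 100% = mean luminescence of untreated wells and 0% = no signal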
[3] = MRP1 drug-resistance reversers in H69AR cells – cell-based, doxorubicin co-treatment, pilot screen (AID 601;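 active means viability loss from added drug above about 55%, and viability with drug at most 40%, in both replicates, limit read from the data, passing the limit was not always enough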); settings: CellTiter-Glo, 72 h, at 10 µM; for differential viability (reversal): stronger effect = higher value
[4] = yeast transport mutant growth inhibition pilot in 384-well plates, post-Golgi transport modulator project (AID 636; in the data active means inhibition above about 31%); settings: absorbance 615 nm, about 18 h, stronger effect = higher value
[5] = growth suppression of yeast trafficking mutant, preliminary HTS, modulators of trafficking downstream of Golgi apparatus project, 1536-format plate, OD 615 nm (AID 637; in the data active means inhibition above about 30%); settings: yeast transport mutant growth, absorbance 615 nm, 18 h; stronger effect = higher value
[6] = H69AR cells + 2 uM doxorubicin, measured here: viability with 2 uM doxorubicin, stronger effect = lower value
[7] = H69AR cells, compound alone cytotoxicity

Compound: Cc1ccc(-c2nn3c(C)nnc3s2)cc1N
- viability [1]: 83.5% (inactive)
- viability [2]: 94.7% (inactive)
- differential viability (reversal) ([3]; H69AR cells + 2 uM doxorubicin): 16.5% (inactive)
- viability [3, 6]: 78.2%
- viability [3, 7]: 94.7%
- inhibition [4]: -7.47% (inactive)
- inhibition [5]: 3.33% (inactive)

Compound: Cc1nc(SCC(=O)NCc2ccco2)c2c(C)c(C)sc2n1
- viability [1]: 81.7% (inactive)
- viability [2]: 86.6% (inactive)
- differential viability (reversal) ([3]; H69AR cells + 2 uM doxorubicin): 15.1% (inactive)
- viability [3, 6]: 71.4%
- viability [3, 7]: 86.6%
- inhibition [4]: -2.86% (inactive)
- inhibition [5]: -0.79% (inactive)

Compound: CCn1cnc2cc(NCc3cccc(OC)c3O)ccc21
- viability [1]: 99.3% (inactive)
- viability [2]: 92.3% (inactive)
- differential viability (reversal) ([3]; H69AR cells + 2 uM doxorubicin): 5.97% (inactive)
- viability [3, 6]: 86.3%
- viability [3, 7]: 92.3%
- inhibition [4]: -4.47% (inactive)
- inhibition [5]: 0.32% (inactive)

Compound: CCOC(=O)C1=C(CC)Nc2ccccc2N=C1NC(=O)Nc1ccccc1OC
- viability [1]: 50.5% (inactive)
- viability [2]: 74% (inactive)
- differential viability (reversal) ([3]; H69AR cells + 2 uM doxorubicin): -0.52% (inactive)
- viability [3, 6]: 74.5%
- viability [3, 7]: 74%
- inhibition [4]: 0.52% (inactive)
- inhibition [5]: 1.11% (inactive)

Compound: CN(C)c1nc(N)nc(CSc2nnnn2-c2cccc3ccccc23)n1
- viability [1]: 99.9% (inactive)
- viability [2]: 70.1% (inactive)
- differential viability (reversal) ([3]; H69AR cells + 2 uM doxorubicin): -3.27% (inactive)
- viability [3, 6]: 73.4%
- viability [3, 7]: 70.1%
- inhibition [4]: -6.58% (inactive)
- inhibition [5]: 4.13% (inactive)

Compound: Nc1cc(C(=O)O)ccc1Nc1ccccc1
- viability [1]: 86.8% (inactive)
- viability [2]: 111% (inactive)
- differential viability (reversal) ([3]; H69AR cells + 2 uM doxorubicin): 11.5% (inactive)
- viability [3, 6]: 99.8%
- viability [3, 7]: 111%
- inhibition [4]: -5.06% (inactive)
- inhibition [5]: 2.38% (inactive)

Compound: COc1ccc(OC)c(S(=O)(=O)NCCO)c1
- viability [1]: 87.5% (inactive)
- viability [2]: 95.2% (inactive)
- differential viability (reversal) ([3]; H69AR cells + 2 uM doxorubicin): 14.5% (inactive)
- viability [3, 6]: 80.7%
- viability [3, 7]: 95.2%
- inhibition [4]: -2.34% (inactive)
- inhibition [5]: 6.35% (inactive)

Compound: O=C(CSc1nnc2c3cc(F)ccc3nc(-c3ccccc3)n12)N1CCOCC1
- viability [1]: 77% (inactive)
- viability [2]: 72.6% (inactive)
- differential viability (reversal) ([3]; H69AR cells + 2 uM doxorubicin): 0.06% (inactive)
- viability [3, 6]: 72.5%
- viability [3, 7]: 72.6%
- inhibition [4]: 0.27% (inactive)
- inhibition [5]: 1.59% (inactive)

Compound: O=C(c1ccc(S(=O)(=O)N2CCOCC2)cc1)N1CCc2ccccc2C1
- viability [1]: 98.1% (inactive)
- viability [2]: 91.1% (inactive)
- differential viability (reversal) ([3]; H69AR cells + 2 uM doxorubicin): 2.92% (inactive)
- viability [3, 6]: 88.2%
- viability [3, 7]: 91.1%
- inhibition [4]: -2.37% (inactive)
- inhibition [5]: 9.37% (inactive)

Compound: O=C(c1ccc2c(c1)OCO2)N1CCNc2ccccc2C1
- viability [1]: 90.4% (inactive)
- viability [2]: 99.6% (inactive)
- differential viability (reversal) ([3]; H69AR cells + 2 uM doxorubicin): 11.9% (inactive)
- viability [3, 6]: 87.7%
- viability [3, 7]: 99.6%
- inhibition [4]: 0.65% (inactive)
- inhibition [5]: 3.17% (inactive)

Compound: CCCCCCn1c(CN2CCN(Cc3ccccc3)CC2)nc2c1c(=O)n(C)c(=O)n2C
- viability [1]: 86.6% (inactive)
- viability [2]: 70.9% (inactive)
- differential viability (reversal) ([3]; H69AR cells + 2 uM doxorubicin): 38.8% (inactive)
- viability [3, 6]: 32.1%
- viability [3, 7]: 70.9%
- inhibition [4]: -5.48% (inactive)
- inhibition [5]: 4.55% (inactive)

Compound: CC(OC(=O)c1cccc(NS(C)(=O)=O)c1)C(=O)Nc1ccc(N2CCOCC2)cc1 (stereo not given)
- viability [1]: 98.9% (inactive)
- viability [2]: 96% (inactive)
- differential viability (reversal) ([3]; H69AR cells + 2 uM doxorubicin): 9.84% (inactive)
- viability [3, 6]: 86.1%
- viability [3, 7]: 96%
- inhibition [4]: 0.78% (inactive)
- inhibition [5]: -2.54% (inactive)

Compound: COc1ccc(C(=O)Nc2ccc(S(=O)(=O)Nc3nccnc3OC)cc2)cc1OC
- viability [1]: 97.4% (inactive)
- viability [2]: 99.6% (inactive)
- differential viability (reversal) ([3]; H69AR cells + 2 uM doxorubicin): 11% (inactive)
- viability [3, 6]: 88.6%
- viability [3, 7]: 99.6%
- inhibition [4]: 1.69% (inactive)
- inhibition [5]: 4.6% (inactive)

Compound: CCOC(=O)Cc1csc(NC(=O)CSc2nnc(C)n2C)n1
- viability [1]: 108% (inactive)
- viability [2]: 95.2% (inactive)
- differential viability (reversal) ([3]; H69AR cells + 2 uM doxorubicin): 5.79% (inactive)
- viability [3, 6]: 89.4%
- viability [3, 7]: 95.2%
- inhibition [4]: 6.27% (inactive)
- inhibition [5]: -5.4% (inactive)

Compound: O=C(Nc1nnc(C2CCCCC2)s1)c1cccs1
- viability [1]: 102% (inactive)
- viability [2]: 93.2% (inactive)
- differential viability (reversal) ([3]; H69AR cells + 2 uM doxorubicin): 10.4% (inactive)
- viability [3, 6]: 82.9%
- viability [3, 7]: 93.2%
- inhibition [4]: 0% (inactive)
- inhibition [5]: -3.81% (inactive)

Compound: COc1ccc(S(=O)(=O)NC(C)C(=O)Nc2cccc(C(C)=O)c2)cc1 (stereo not given)
- viability [1]: 114% (inactive)
- viability [2]: 98.1% (inactive)
- differential viability (reversal) ([3]; H69AR cells + 2 uM doxorubicin): 9.17% (inactive)
- viability [3, 6]: 88.9%
- viability [3, 7]: 98.1%
- inhibition [4]: -4.8% (inactive)
- inhibition [5]: 0.16% (inactive)

Compound: Cc1cccc2cc(C#N)c(SCCN3CCCCC3)nc12
- viability [1]: 61.8% (inactive)
- viability [2]: 68.2% (inactive)
- differential viability (reversal) ([3]; H69AR cells + 2 uM doxorubicin): -10% (inactive)
- viability [3, 6]: 78.2%
- viability [3, 7]: 68.2%
- inhibition [4]: 1.35% (inactive)
- inhibition [5]: -0.18% (inactive)

Compound: CC(C)[C@H](NC(=O)OC(C)(C)C)c1nnc(S(=O)(=O)Cc2c(F)cccc2Cl)o1
- viability [1]: 69.5% (inactive)
- viability [2]: 1.65% (active)
- differential viability (reversal) ([3]; H69AR cells + 2 uM doxorubicin): 0.065% (inactive)
- viability [3, 6]: 1.58%
- viability [3, 7]: 1.65%
- inhibition [4]: -2.76% (inactive)
- inhibition [5]: 9.02% (inactive)

Compound: CCn1nccc1C(=O)Nc1nccs1
- viability [1]: 104% (inactive)
- viability [2]: 93.7% (inactive)
- differential viability (reversal) ([3]; H69AR cells + 2 uM doxorubicin): 10% (inactive)
- viability [3, 6]: 83.7%
- viability [3, 7]: 93.7%
- inhibition [4]: -4.34% (inactive)
- inhibition [5]: 3.65% (inactive)

Compound: O=C(c1ccccc1)N1CCN(Cc2ccccc2Br)CC1
- viability [1]: 105% (inactive)
- viability [2]: 92.3% (inactive)
- differential viability (reversal) ([3]; H69AR cells + 2 uM doxorubicin): 2.89% (inactive)
- viability [3, 6]: 89.4%
- viability [3, 7]: 92.3%
- inhibition [4]: -4.53% (inactive)
- inhibition [5]: -4.6% (inactive)
